Measured values published in paper PMC12138108 (Acta Pharmaceutica Sinica. B, 2025).
One block for each compound: values may come before it.

Legend:
[1] = Cytotoxicity on HepAD38 cells by cytopathic effect; format: cell-based, Human; settings: human, HepAD38 cells, CC50, reduction of viability of HepAD38 cells by 50%, CPE method (Table 2)
Procedure, shortened: (§1)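 HepAD38 cells (tetracycline-inducible HBV) were maintained in DMEM with 10% FBS, 1 µg/mL tetracycline and 400 µg/mL G-418. Cells were plated overnight, then given serial dilutions of test compound without tetracycline. Cytotoxicity was read by the cytopathic effect method. CC50 is the concentration cutting viability by 50%, calculated by the Reed & Muench method.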

HBV core protein (HBC) = HBV core protein (HBC) (Hepatitis B virus genotype D subtype ayw, UniProt P03146); assay: HBC degradation in HepAD38 cells by Western blot; format: cell-based; settings: for HBC degradation activity (Western blot): tet-, maximum non-toxic concentration, 72 h
[2] = test system: HBV DNA replication in HepAD38 cells; assay: In vitro anti-HBV assay in HepAD38 cells; format: cell-based, Hepatitis B virus (HBV); settings: reduction of HBV DNA by 50% in HepAD38 cells, qPCR, 4 days incubation (Table 2)
Procedure, shortened: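 HepAD38 cells were plated overnight, then exposed to serially diluted test compound without tetracycline for 4 days. Cytoplasmic HBV core DNA was extracted and quantified by real-time PCR. EC50 is relative to mock-treated controls, calculated by the Reed & Muench method.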

[3] = test system: 11 CpAMs-resistant mutant HBC (P25A, P25G, D29L, D29W, T33N, I105F, I105W, I105Y, T109A, V124W, V124F); assay: Degradation of CpAMs-resistant mutant HBC in transfected HepG2 cells; format: cell-based, Hepatitis B virus (HBV); settings: 18 h, HyT-S7 6, NVR 3-778 3, 3TC 1 μmol/L
Procedure, shortened: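 HepG2 cells at about 80% confluence were transfected with 0.25 µg plasmid. The pCMV-HBC-derived plasmids carried P25A, P25G, D29A/D29L, D29W, T33N, I105F, I105W, I105Y or T109A; pHBV1.3-derived plasmids carried V124F/V124W. At 6 h post-transfection, medium was replaced with fresh medium or test compound (6 µmol/L) or comparators (1–3 µmol/L) for 18 h. Intracellular core protein was detected by Western blot against a GAPDH/β-actin loading control, with chemiluminescence read-out.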

HepAD38 cells = assay: Cytotoxicity on HepAD38 cells by cytopathic effect; format: cell-based, Human
Procedure, shortened: as §1

[4] = Hepatitis B virus, HePAD38, 96 h

Compound: O=C(COCCNC(=O)C(c1ccccc1)c1ccccc1)NC1CCN(S(=O)(=O)c2cc(C(=O)Nc3cc(F)c(F)c(F)c3)ccc2F)CC1 [HyT-S10, 3-((4-(2-(2-(2,2-Diphenylacetamido)ethoxy)acetamido)piperidin-1-yl)sulfonyl)-4-fluoro-N-(3,4,5-trifluorophenyl)benzamide]
CC50 [1]: 20 µM
HBC degradation activity (Western blot) (HBV core protein (HBC)): still retains some degradation activity
EC50 [2, 4]: 0.26 µM

HBC degradation (Western blot) (HBV core protein (HBC); 20 μmol/L, 24 h): unable to induce degradation of HBC
Compound: NCCOCC(=O)NC1CCN(S(=O)(=O)c2cc(C(=O)Nc3cc(F)c(F)c(F)c3)ccc2F)CC1 [SP-O-7, 3-((4-(2-(2-Aminoethoxy)acetamido)piperidin-1-yl)sulfonyl)-4-fluoro-N-(3,4,5-trifluorophenyl)benzamide]

Compound: O=C(CC1c2ccccc2-c2ccccc21)NCCOCC(=O)NC1CCN(S(=O)(=O)c2cc(C(=O)Nc3cc(F)c(F)c(F)c3)ccc2F)CC1 [HyT-S11, 3-((4-(2-(2-(2-(9H-Fluoren-9-yl)acetamido)ethoxy)acetamido)piperidin-1-yl)sulfonyl)-4-fluoro-N-(3,4,5-trifluorophenyl)benzamide]
CC50 [1]: 34.6 µM
HBC degradation activity (Western blot) (HBV core protein (HBC)): still retains some degradation activity
EC50 [2, 4]: 0.21 µM

Compound: Nc1ccn([C@@H]2CS[C@H](CO)O2)c(=O)n1 [3TC, lamivudine]
degradation of 11 mutant types of HBC [3]: neither NVR 3-778 nor 3TC showed any degradation effect

Compound: CC(C)(C)OC(=O)/N=C(\NCCC[C@H](NC(=O)OC(C)(C)C)C(=O)NCCOCC(=O)NC1CCN(S(=O)(=O)c2cc(C(=O)Nc3cc(F)c(F)c(F)c3)ccc2F)CC1)NC(=O)OC(C)(C)C [HyT-S15, 2-Methylpropan-2-yl {[(6E,11S)-18-({1-[(2-fluoro-5-{[(3,4,5-trifluorophenyl)amino]carbonyl}phenyl)dioxo-λ6-sulfanyl]hexahydropyridin-4-yl}amino)-2,2-dimethyl-11-({[(2-methylprop-2-yl)oxy]carbonyl}amino)-4,12,18-trioxo-3,16-dioxa-5,7,13-triazaoctadecan-6-ylidene]amino}methanoate]
maximum non-toxic concentration by CPE method (HepAD38 cells; HepAD38 cells, concentration used in the degradation test): 20 µmol/L
CC50 [1]: 60 µM
HBC degradation activity (Western blot) (HBV core protein (HBC)): still retains some degradation activity
EC50 [2, 4]: 0.45 µM

Compound: N^1-(Bicyclo[2.2.1]hept-2-en-1-ylmethyl)-N^6-(1-((2-fluoro-5-((3,4,5-trifluorophenyl)carbamoyl)phenyl)sulfonyl)piperidin-4-yl)adipamide [HyT-S12]
CC50 (HepAD38 cells; reduction of viability of HepAD38 cells by 50%, CPE method (Table 2)): 28.8 µM
EC50 [2]: 0.22 µM

Compound: CC(C)Cc1ccc([C@H](C)C(=O)NCCOCC(=O)NC2CCN(S(=O)(=O)c3cc(C(=O)Nc4cc(F)c(F)c(F)c4)ccc3F)CC2)cc1 [HyT-S13, (S)-4-Fluoro-3-((4-(2-(2-(2-(4-isobutylphenyl)propanamido)ethoxy)acetamido)piperidin-1-yl)sulfonyl)-N-(3,4,5-trifluorophenyl)benzamide]
CC50 [1]: 11.6 µM
HBC degradation activity (Western blot) (HBV core protein (HBC)): still retains some degradation activity
EC50 [2, 4]: 0.59 µM

Compound: CC(C)[C@@H]1CC[C@@H](C)C[C@H]1OCC(=O)NCCOCC(=O)NC1CCN(S(=O)(=O)c2cc(C(=O)Nc3cc(F)c(F)c(F)c3)ccc2F)CC1 [HyT-S14, 4-Fluoro-3-((4-(2-(2-(2-(((1R,2S,5R)-2-isopropyl-5-methylcyclohexyl)oxy)acetamido)ethoxy)acetamido)piperidin-1-yl)sulfonyl)-N-(3,4,5-trifluorophenyl)benzamide]
CC50 [1]: 11.6 µM
HBC degradation activity (Western blot) (HBV core protein (HBC)): still retains some degradation activity
EC50 [2, 4]: 0.29 µM
